Reference: PMC3774598 (Biochemistry, 2013)

Columns and labels:
saFabI [1] = biological target: T1, saFabI (Staphylococcus aureus, UniProt Q6GI75); test: Forward progress curve kinetics of saFabI inhibition; assay type: biochemical; settings: for tR: residence time tR = 1/k-1, k-1 from progress curves (b); for slow-binding inhibition of saFabI: curvature of progress curves; for potency estimated from few doses: read-out: Ki
T1 sequence (Q6GI75 1-256): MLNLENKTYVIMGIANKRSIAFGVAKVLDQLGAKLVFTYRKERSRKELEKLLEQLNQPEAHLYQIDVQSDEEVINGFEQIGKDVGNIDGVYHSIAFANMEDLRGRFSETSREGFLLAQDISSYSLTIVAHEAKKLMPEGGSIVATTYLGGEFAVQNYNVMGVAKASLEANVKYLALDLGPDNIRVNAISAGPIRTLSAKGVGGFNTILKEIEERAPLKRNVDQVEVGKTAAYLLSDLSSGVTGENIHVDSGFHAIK

saFabI R40Q/K41N/S44L = saFabI R40Q/K41N/S44L (Staphylococcus aureus, UniProt Q6GI75, K41N/R40Q/S44L); test: 32P-NAD+ dissociation kinetics; assay type: binding; settings: for k-1: footnote d: 32P-NAD-based dissociation curve fitted to Eq 5; for tR: residence time tR = 1/k-1, k-1 from 32P-NAD dissociation (d)
saFabI [2] = biological target: T1, saFabI; test: Jump dilution assay; assay type: biochemical; settings: for recovery of enzyme activity after dilution: 1:200 dilution after overnight preincubation with NADP+; for k-1: footnote c: jump dilution curve fitted to Eq 1; for tR: residence time tR = 1/k-1, k-1 from jump dilution (c)
Outline: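 Enzyme expressed in E. coli BL21(DE3) and purified by Ni2+ affinity and size exclusion. 10 μM enzyme was preincubated overnight at room temperature with 15 μM inhibitor and 500 μM NADP+. NADPH oxidation was read at 340 nm, 20 °C, and fitted to the Morrison–Walsh integrated equation.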

| SMILES | tR (saFabI [1]) | k-1 (saFabI R40Q/K41N/S44L) | tR (saFabI R40Q/K41N/S44L) | other results |
| --- | --- | --- | --- | --- |
| N#Cc1ccccc1Oc1ccc(Cl)cc1O [PT447] | 136.4 ^b min | 0.47 ± 0.08 ^d hr^-1 | 127.7 ^d min | recovery of enzyme activity after dilution (saFabI [2]): partially recovered |
| CCCCCCc1ccc(Oc2ccccc2)c(O)c1 [PT04, 5-hexyl-2-phenoxyphenol] | – | 0.13 ± 0.04 ^d hr^-1 | 461.5 ^d min | – |
| O=[N+]([O-])c1ccc(Oc2ccccc2)c(O)c1 [PT104] | 6.6 ^b min | – | – | slow-binding inhibition of saFabI (saFabI [1]; in words): clear slow-binding inhibition; potency estimated from few doses (saFabI [1]): 1.49 ± 0.27 nM |
| CCc1ccc(Oc2ccccc2)c(O)c1 [PT01] | 63.8 ^b min | 0.72 ± 0.08 ^d hr^-1 | 83.3 ^d min | – |
| Oc1cc(Cl)ccc1Oc1ccccc1 [PT52] | 35.3 ^b min | 2.13 ± 0.41 ^d hr^-1 | 28.2 ^d min | recovery of enzyme activity after dilution (saFabI [2]): full recovery of enzyme activity; k-1 (saFabI [2]): 2.33 ± 0.03 ^c hr^-1; tR (saFabI [2]): 25.8 ^c min |
| CCCCCc1ccc(Oc2ccccc2)c(O)c1 [PT03] | 300.0 ^b min | 0.32 ± 0.17 ^d hr^-1 | 187.5 ^d min | – |
| N#Cc1ccccc1Oc1ccc(Br)cc1O [PT443] | 210.9 ^b min | – | – | – |
| CCCCCCc1ccc(Oc2ccccc2C)c(O)c1 [PT70] | – | – | – | change of affinity by the 2′-substituent (saFabI [1]; B-ring ortho position SAR, in words, PT70 data not shown): increased affinity |
| CCCc1ccc(Oc2ccccc2)c(O)c1 [PT02] | 60.9 ^b min | 0.57 ± 0.09 ^d hr^-1 | 105.3 ^d min | – |
| Cc1ccc(Oc2ccccc2)c(O)c1 [PT53, 5-Methyl-2-phenoxyphenol] | 17.3 ^b min | – | – | potency estimated from few doses (saFabI [1]): 0.38 ± 0.03 nM; k-1 (saFabI [2]): 4.53 ± 0.08 ^c hr^-1; tR (saFabI [2]): 13.2 ^c min |
| Oc1ccccc1Oc1ccccc1 [PT51] | ≤ 1 min | – | – | slow-binding inhibition of saFabI (saFabI [1]; in words): slow-binding inhibition could not be observed |
